In brackets after ≈: the same amount, converted by molar mass. Activity calls are given as the source filed them. The calls are words filed in the database; no cut-off is given here.
What was measured:
Pseudomonas aeruginosa = test: Antibacterial activity against Pseudomonas aeruginosa ATCC 27853 after 24 hrs by broth microdilution based CLSI method; format: functional; settings: ATCC 27853, 24 h
Bacillus pumilus [1] = test: Antibacterial activity against Bacillus pumilus CMCC63202 after 24 hrs by broth microdilution based CLSI method; format: functional; settings: CMCC63202, 24 h
Staphylococcus aureus [2] = test: Bactericidal activity against clinical isolate of penicillin-resistant Staphylococcus aureus incubated for 24 hrs followed by plating onto tryptic soy agar plates and further incubated for 24 hrs by broth microdilution based CLSI method; format: functional
In short: (§1)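 MBC taken from the CLSI broth microdilution plates. These held 2-fold serial dilutions from 64 to 0.125 µg/mL in cation-adjusted Mueller-Hinton broth, seeded with log-phase bacteria and incubated aerobically for 24 h at 37 °C. Well aliquots were plated on TSA and colonies counted after 24 h. MBC is the lowest concentration giving a ≥3-log CFU reduction.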

Staphylococcus aureus [3] = test: Bactericidal activity against Staphylococcus aureus ATCC 25923 incubated for 24 hrs followed by plating onto tryptic soy agar plates and further incubated for 24 hrs by broth microdilution based CLSI method; format: functional; settings: ATCC 25923, 24 h
Bacillus subtilis [4] = test: Antibacterial activity against Bacillus subtilis ATCC 9372 after 24 hrs by broth microdilution based CLSI method; format: functional; settings: ATCC 9372, 24 h
Staphylococcus aureus [5] = test: Antibacterial activity against methicillin-resistant Staphylococcus aureus ATCC 43300 infected in mouse assessed as reduction of bacterial burden in blood at 30 mg/kg, ip administered 0.1, 6 hrs postinfection and measured at 24 hrs post last dose; format: functional, organism-based
Mus musculus [6] = test: Toxicity in mouse infected with methicillin-resistant Staphylococcus aureus ATCC 43300 assessed as mouse death at 30 mg/kg, ip administered 0.1, 6 hrs postinfection and measured after 1 week; format: organism-based; settings: in vivo, 168 h
In short: (§2)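 KM mice (about 20 g) infected i.v. with 5.4 × 10⁷ CFU MRSA in 0.1 mL saline. Dosing i.p. in vehicle of 1% DMAC, 30% TEG, 7% HPβCD in water (final), with a vehicle-only group. Deaths recorded for one week after bacterial inoculation.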

Staphylococcus aureus [7] = test: Bactericidal activity against methicillin-resistant Staphylococcus aureus ATCC 43300 assessed as reduction in viable bacterial count at 8 ug/ml after 24 hrs by time-kill assay; format: functional, organism-based
In short: (§3)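 Growing culture diluted to about 10⁶ CFU/mL in CAMH broth containing compound, then shaken at 37 °C. At set times, samples were serially diluted tenfold in CAMH broth and three dilutions plated on TSA. CFU/mL counted after 24 h at 37 °C. Detection limit 10³ CFU/mL. Points are the mean of two independent runs, with SD.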

Staphylococcus aureus [8] = test: Antibacterial activity against methicillin-resistant Staphylococcus aureus ATCC 43300 after 24 hrs by broth microdilution based CLSI method; format: functional; settings: ATCC 43300, 24 h
Escherichia coli = test: Antibacterial activity against Escherichia coli ATCC 25922 after 24 hrs by broth microdilution based CLSI method; format: functional; settings: ATCC 25922, 24 h
Staphylococcus aureus [9] = test: Bactericidal activity against methicillin-resistant Staphylococcus aureus ATCC 43300 incubated for 24 hrs followed by plating onto tryptic soy agar plates and further incubated for 24 hrs by broth microdilution based CLSI method; format: functional; settings: ATCC 43300, 24 h; in short: as §1
Staphylococcus aureus [10] = test: Bactericidal activity against methicillin-resistant Staphylococcus aureus ATCC 43300 assessed as reduction in viable bacterial count at 1 to 2 times MIC after 12 hrs by time-kill assay; format: functional; in short: as §3
Bacillus subtilis [11] = test: Potency index, ratio of PC190723 MIC to test compound MIC for antibacterial activity against Bacillus subtilis ATCC 9372 after 24 hrs by broth microdilution based CLSI method
Staphylococcus aureus [12] = test: Antibacterial activity against Staphylococcus aureus ATCC 25923 after 24 hrs by broth microdilution based CLSI method; format: functional; settings: ATCC 25923, 24 h
[13] = target: T1, Cell division protein FtsZ (Bacillus subtilis (strain 168)) (UniProt P17865); test: Induction of Bacillus subtilis FtsZ assessed as increase in size of polymer at 10 ug/ml after 20 mins by transmission electron microscopic analysis
T1 sequence (whole entry): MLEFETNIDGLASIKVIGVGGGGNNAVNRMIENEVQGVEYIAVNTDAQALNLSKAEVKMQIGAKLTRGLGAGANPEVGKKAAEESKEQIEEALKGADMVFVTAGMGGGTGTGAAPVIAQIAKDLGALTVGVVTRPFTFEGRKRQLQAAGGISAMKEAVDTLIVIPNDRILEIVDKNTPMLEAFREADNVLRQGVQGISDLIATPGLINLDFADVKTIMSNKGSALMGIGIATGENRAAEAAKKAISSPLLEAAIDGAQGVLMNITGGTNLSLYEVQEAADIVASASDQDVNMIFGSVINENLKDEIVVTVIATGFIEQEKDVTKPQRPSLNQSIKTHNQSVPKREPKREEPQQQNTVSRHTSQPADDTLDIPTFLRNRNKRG
In short: (§4)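 Purified B. subtilis FtsZ incubated with or without compound at room temperature for 20 min in polymerization buffer (50 mM MES, 50 mM KCl, 2 mM magnesium acetate, 1 mM GTP). Samples put on glow-discharged Formvar/carbon copper grids, negatively stained with 1% phosphotungstic acid for 1 min, imaged by TEM at 100 kV.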

Mus musculus [14] = test: Toxicity in mouse infected with methicillin-resistant Staphylococcus aureus ATCC 43300 assessed as mouse death at 30 mg/kg, ip administered 0.1, 3, 6, 9 and 12 hrs postinfection and measured after 1 week; format: organism-based; settings: in vivo, 168 h; in short: as §2
Staphylococcus aureus [15] = test: Antibacterial activity against clinical isolate of penicillin-resistant Staphylococcus aureus after 24 hrs by broth microdilution based CLSI method; format: functional
Bacillus pumilus [16] = test: Potency index, ratio of PC190723 MIC to test compound MIC for Bacillus pumilus CMCC63202 after 24 hrs by broth microdilution based CLSI method; format: functional
HeLa = test: Cytotoxicity in human HeLa cells assessed as reduction in cell viability after 36 hrs by MTT assay; format: cell-based
In short: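 HeLa cells seeded at 10⁴ cells/well and left overnight, then exposed to compound for 36 h. MTT (5 mg/mL solution) added for 4 h at 37 °C, medium replaced by DMSO for 10 min, absorbance read at 570 nm.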

Staphylococcus aureus [17] = test: Antibacterial activity against methicillin-resistant Staphylococcus aureus ATCC 43300 infected in mouse assessed as reduction of bacterial burden in blood at 30 mg/kg, ip administered 0.1, 3, 6, 9 and 12 hrs postinfection and measured at 24 hrs post last dose; format: functional, organism-based
[18] = target: T1, Cell division protein FtsZ (Bacillus subtilis (strain 168)); test: Induction of Bacillus subtilis FtsZ assessed as increase in thickness of polymer size at 10 ug/ml after 20 mins by transmission electron microscopic analysis; in short: as §4
[19] = target: T1, Cell division protein FtsZ (Bacillus subtilis (strain 168)); test: Induction of Bacillus subtilis FtsZ assessed as increase in bundling of protofilament at 10 ug/ml after 20 mins by transmission electron microscopic analysis; in short: as §4
Staphylococcus aureus [20] = test: Selectivity ratio of MBC for methicillin-resistant Staphylococcus aureus ATCC 43300 to MIC for methicillin-resistant Staphylococcus aureus ATCC 43300; format: functional
In short: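 Ratio of MBC to MIC. Both come from the same CLSI broth microdilution run: 2-fold dilutions from 64 to 0.125 µg/mL in CAMH broth, 24 h at 37 °C. MIC is the last well without turbidity. MBC is the lowest concentration giving a ≥3-log CFU drop after plating on TSA for 24 h. Ratio 1–2 is read as bactericidal, ≥8 as bacteriostatic.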

[21] = target: T1, Cell division protein FtsZ (Bacillus subtilis (strain 168)); test: Induction of Bacillus subtilis FtsZ polymerization at 10 ug/ml in presence of GTP by microtiter plate-based light-scattering assay
In short: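 Recombinant purified B. subtilis FtsZ (5 µM) with 1 mM GTP in 50 mM MES, 50 mM KCl, 2 mM magnesium acetate, compound 0–10 µg/mL. Polymerization followed as light scattering (A340) continuously at 25 °C for 30 min. DMSO vehicle and a non-FtsZ control were included.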

Staphylococcus aureus [22] = test: Bactericidal activity against methicillin-resistant Staphylococcus aureus ATCC 43300 assessed as reduction in viable bacterial count at 4 times MIC after 6 hrs by time-kill assay; format: functional, organism-based; in short: as §3
Bacillus pumilus [23] = test: Antibacterial activity against Bacillus pumilus CMCC63202 assessed as increase in bacterial cell length at 0.5 times MIC after 18 hrs by phase-contrast optical microscopic analysis; format: functional, organism-based
In short: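 Harvested cells resuspended in PBS, spotted on poly-L-lysine (0.1% w/v) coated slides and cell length examined by phase-contrast microscopy at 40 magnification.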

Staphylococcus aureus [24] = test: Selectivity ratio of MBC for Staphylococcus aureus ATCC 25923 to MIC for Staphylococcus aureus ATCC 25923; format: functional
Staphylococcus aureus [25] = test: Bactericidal activity against methicillin-resistant Staphylococcus aureus ATCC 43300 assessed as reduction in viable bacterial count at 0.5 times MIC after 24 hrs by time-kill assay; format: functional, organism-based; in short: as §3

Question: How did the MIC (Pseudomonas aeruginosa) turn out when `CC(=O)NC[C@H]1CN(c2ccc(N3CCOCC3)c(F)c2)C(=O)O1` [LINEZOLID] was run?
Answer: > 64 µg/mL

Question: What about the MIC (Bacillus pumilus [1]) of the same molecule?
Answer: 1 µg/mL (≈ 2.96 µM)

Question: What about the MBC (Staphylococcus aureus [2]) of the same molecule?
Answer: 32 µg/mL (≈ 94.9 µM)

Question: What about the MBC (Staphylococcus aureus [3]) of the same molecule?
Answer: 32 µg/mL (≈ 94.9 µM)

Question: What about the MIC (Bacillus subtilis [4]) of the same molecule?
Answer: 1 µg/mL (≈ 2.96 µM)

Question: And the Activity (Staphylococcus aureus [5])?
Answer: Active

Question: And the Activity (Mus musculus [6])?
Answer: Non-Toxic

Question: And the Activity (Staphylococcus aureus [7])?
Answer: Active

Question: What about the MIC (Staphylococcus aureus [8]) of the same molecule?
Answer: 1 µg/mL (≈ 2.96 µM)

Question: What about the MIC (Escherichia coli) of the same molecule?
Answer: > 64 µg/mL

Question: What about the MBC (Staphylococcus aureus [9]) of the same molecule?
Answer: 32 µg/mL (≈ 94.9 µM)

Question: With `CC(C)(C)c1ccc(-c2cc(COc3ccc(F)c(C(N)=O)c3F)no2)cc1` as the molecule, how does the viable count (Staphylococcus aureus [10]) read?
Answer: 1000 CFU/mL

Question: And the Ratio (Bacillus subtilis [11])?
Answer: 32

Question: What about the MIC (Staphylococcus aureus [12]) of the same molecule?
Answer: 2 µg/mL (≈ 5.18 µM)

Question: What about the MIC (Pseudomonas aeruginosa) of the same molecule?
Answer: > 64 µg/mL

Question: What about the Activity [13] of the same molecule?
Answer: Active

Question: And the MIC (Bacillus pumilus [1])?
Answer: 0.03 µg/mL (≈ 0.0776 µM)

Question: And the MBC (Staphylococcus aureus [2])?
Answer: 8 µg/mL (≈ 20.7 µM)

Question: What about the MBC (Staphylococcus aureus [3]) of the same molecule?
Answer: 4 µg/mL (≈ 10.4 µM)

Question: What about the Activity (Mus musculus [14]) of the same molecule?
Answer: Non-Toxic

Question: What about the MIC (Staphylococcus aureus [15]) of the same molecule?
Answer: 4 µg/mL (≈ 10.4 µM)

Question: What about the Ratio (Bacillus pumilus [16]) of the same molecule?
Answer: 32

Question: And the MIC (Bacillus subtilis [4])?
Answer: 0.015 µg/mL (≈ 0.0388 µM)

Question: And the IC50 (HeLa)?
Answer: > 128 µg/mL

Question: And the Activity (Staphylococcus aureus [17])?
Answer: Active

Question: What about the MIC (Staphylococcus aureus [8]) of the same molecule?
Answer: 2 µg/mL (≈ 5.18 µM)

Question: And the Activity [18]?
Answer: Active

Question: What about the Activity [19] of the same molecule?
Answer: Active

Question: What about the Ratio (Staphylococcus aureus [20]) of the same molecule?
Answer: 1

Question: And the Activity [21]?
Answer: Active

Question: And the Activity (Staphylococcus aureus [22])?
Answer: Active

Question: And the MIC (Escherichia coli)?
Answer: > 64 µg/mL

Question: What about the MBC (Staphylococcus aureus [9]) of the same molecule?
Answer: 2 µg/mL (≈ 5.18 µM)

Question: What about the Activity (Bacillus pumilus [23]) of the same molecule?
Answer: Active

Question: And the Ratio (Staphylococcus aureus [24])?
Answer: 2

Question: What about the Activity (Staphylococcus aureus [25]) of the same molecule?
Answer: inactive

Source: ChEMBL document CHEMBL4257566, “Design, synthesis and structure-based optimization of novel isoxazole-containing benzamide derivatives as FtsZ modulators” (Eur J Med Chem, 2018)
